{"source": "ChEMBL document CHEMBL1140862", "about": "“Berberine analogues as a novel class of the low-density-lipoprotein receptor up-regulators: synthesis, structure-activity relationships, and cholesterol-lowering efficacy” (J Med Chem, 2009)", "tested_on": "HepG2", "assay": "Induction of LDLR mRNA expression in human HepG2 cells after 12 hrs by RT-PCR assay relative to untreated control", "type": "functional", "in_short": "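HepG2 cells kept in RPMI-1640 with 10% FBS, moved 24 h before dosing to 10% LPDS, then at ~80% confluence to RPMI-1640 with 0.5% LPDS plus compound (5.0 µg/mL in table; concentrations as indicated in figure), 12 h, 37 °C. Total RNA reverse-transcribed, TaqMan real-time PCR, comparative CT method with GAPDH reference; fold of untreated cells (=1); mean of three experiments.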", "data": [{"smiles": "COc1ccc2c(c1OC)C[N+]1(C)CCc3cc4c(cc3C1C2)OCO4.[I-]", "note": "(stereo not given)", "values": [{"measurement": "fold change (FC)", "result": 1.1}]}, {"smiles": "CCOc1cc2c(cc1O)-c1cc3ccc(OC)c(OC)c3c[n+]1CC2.[Br-]", "values": [{"measurement": "fold change (FC)", "result": 0.9}]}, {"smiles": "CCCOc1cc2c(cc1OCCC)-c1cc3ccc(OC)c(OC)c3c[n+]1CC2.[Br-]", "values": [{"measurement": "fold change (FC)", "result": 0.9}]}, {"smiles": "COc1ccc2cc3[n+](cc2c1OC)CCc1cc(OCc2ccccc2)c(OCc2ccccc2)cc1-3.[Br-]", "values": [{"measurement": "fold change (FC)", "result": 1}]}, {"smiles": "CCCCc1c2[n+](cc3c(OC)c(OC)ccc13)CCc1cc3c(cc1-2)OCO3.[Cl-]", "values": [{"measurement": "fold change (FC)", "result": 0.9}]}, {"smiles": "CCCCCCc1c2[n+](cc3c(OC)c(OC)ccc13)CCc1cc3c(cc1-2)OCO3.[Cl-]", "values": [{"measurement": "fold change (FC)", "result": 1}]}, {"smiles": "CCCCc1c2[n+](cc3cc(OC)c(OC)cc13)CCc1cc3c(cc1-2)OCO3.[Cl-]", "values": [{"measurement": "fold change (FC)", "result": 0.9}]}, {"smiles": "CCCc1c2[n+](cc3c(OC)c(OC)ccc13)CCc1cc3c(cc1-2)OCO3.[Cl-]", "values": [{"measurement": "fold change (FC)", "result": 0.9}]}, {"smiles": "COc1cc2c[n+]3c(c(Cc4ccccc4)c2cc1OC)-c1cc2c(cc1CC3)OCO2.[Br-]", "values": [{"measurement": "fold change (FC)", "result": 1}]}, {"smiles": "COc1cc2c[n+]3c(c(C)c2cc1OC)-c1cc2c(cc1CC3)OCO2.[Cl-]", "values": [{"measurement": "fold change (FC)", "result": 0.9}]}, {"smiles": "COc1ccc2c(C)c3[n+](cc2c1OC)CCc1cc2c(cc1-3)OCO2.[Cl-]", "values": [{"measurement": "fold change (FC)", "result": 1.1}]}, {"smiles": "CCc1c2[n+](cc3c(OC)c(OC)ccc13)CCc1cc3c(cc1-2)OCO3.[Cl-]", "values": [{"measurement": "fold change (FC)", "result": 1.04}]}, {"smiles": "COc1ccc2c(c1OC)C[N+]1(CCO)CCc3cc4c(cc3C1C2)OCO4.[Br-]", "note": "(stereo not given)", "values": [{"measurement": "fold change (FC)", "result": 1.2}]}, {"smiles": "CCCC[N+]12CCc3cc4c(cc3C1Cc1ccc(OC)c(OC)c1C2)OCO4.[Br-]", "note": "(stereo not given)", "values": [{"measurement": "fold change (FC)", "result": 1.1}]}, {"smiles": "CCOC(=O)C[N+]12CCc3cc4c(cc3C1Cc1ccc(OC)c(OC)c1C2)OCO4.[Br-]", "note": "(stereo not given)", "values": [{"measurement": "fold change (FC)", "result": 0.8}]}]}
